Several values for one entry are separate records, joined by “and”; a condition that tells them apart may be missing. Equal entries are not always repeated.
How the values were obtained:
[1] = target: Mu-type opioid receptor (Rattus norvegicus) (UniProt P33535); assay: Inhibition against [3H]naloxone opioid receptor mu 1 in rat brain membranes at 1 umol/L.; format: cell membranes
Summary of the method: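 Rat brain membranes (without cerebellum); 1 nM [3H]naloxone; preincubation 37 °C 40 min; incubation 50 mM Tris-HCl pH 7.4, 25 °C 30 min; nonspecific binding with 10^-5 M naloxone; triplicate, GF/B filtration, three ice-cold washes, scintillation counting.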

[2] = target: Delta-type opioid receptor (Rattus norvegicus) (UniProt P33533); assay: Inhibition against [3H]D-Ala-deltorphin opioid receptor delta 2 in rat brain membranes at 1 umol/L.; format: cell membranes
Sequence of Delta-type opioid receptor (Rattus norvegicus) (P33533 whole entry): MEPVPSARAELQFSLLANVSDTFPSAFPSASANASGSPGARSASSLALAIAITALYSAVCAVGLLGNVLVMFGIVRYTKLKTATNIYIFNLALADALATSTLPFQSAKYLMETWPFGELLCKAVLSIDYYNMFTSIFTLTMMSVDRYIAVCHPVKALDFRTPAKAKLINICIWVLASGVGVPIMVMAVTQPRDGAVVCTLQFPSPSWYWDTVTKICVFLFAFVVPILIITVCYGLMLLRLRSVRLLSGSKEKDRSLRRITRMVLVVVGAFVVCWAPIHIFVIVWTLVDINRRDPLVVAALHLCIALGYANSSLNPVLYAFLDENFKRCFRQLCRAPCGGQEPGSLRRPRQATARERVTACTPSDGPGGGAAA
Summary of the method: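 Rat brain membranes (without cerebellum, pons, medulla oblongata); 1 nM [3H]-D-Ala-deltorphine; no preincubation; 50 mM Tris-HCl pH 7.4 with BSA and 4.5 mM MgCl2; 37 °C 90 min; nonspecific binding with 10^-5 M naloxone; triplicate, GF/B filtration, scintillation counting.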

[3] = Acid dissociation constant was measured in experiment 2; format: ADME; settings: read-out: pKa2
[4] = Acid dissociation constant was measured in experiment 1; format: ADME; settings: read-out: pKa1
[5] = target: T1, Kappa-type opioid receptor (Homo sapiens, UniProt P41145); assay: Inhibition against [3H]diprenorphine human Opioid receptor kappa 1 […] at 10 umol/L; format: cell membranes
T1 sequence (P41145 whole entry): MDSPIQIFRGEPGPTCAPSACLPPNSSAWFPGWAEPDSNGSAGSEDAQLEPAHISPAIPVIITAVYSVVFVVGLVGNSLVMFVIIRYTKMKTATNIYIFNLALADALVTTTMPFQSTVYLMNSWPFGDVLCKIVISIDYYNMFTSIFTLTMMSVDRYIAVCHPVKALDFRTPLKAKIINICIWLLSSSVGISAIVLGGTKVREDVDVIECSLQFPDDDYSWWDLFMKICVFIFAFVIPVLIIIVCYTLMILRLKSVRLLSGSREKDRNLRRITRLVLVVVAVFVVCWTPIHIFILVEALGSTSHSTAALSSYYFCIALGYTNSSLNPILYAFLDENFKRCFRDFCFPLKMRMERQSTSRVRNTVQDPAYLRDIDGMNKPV

[6] = target: Delta-type opioid receptor (Rattus norvegicus) (UniProt P33533); assay: Inhibition against [3H]DPDPE Opioid receptor delta 1 in rat brain membranes at 1 umol/L; format: cell membranes
Summary of the method: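 Rat brain membranes (without cerebellum, pons, medulla oblongata); 0.25 nM [3H]Cl-DPDPE; preincubation 25 °C 30 min; 50 mM Tris-HCl pH 7.4 with BSA, 45 μM PMSF, 4.5 mM MgCl2; 25 °C 240 min; nonspecific binding with 10^-3 M naloxone; triplicate, filtration, scintillation counting.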

[7] = target: T1, Kappa-type opioid receptor; assay: (§1) Inhibition against [3H]diprenorphine human Opioid receptor kappa 1 at 10 umol/L
[8] = target: T1, Kappa-type opioid receptor; assay: Inhibition against [3H]diprenorphine human Opioid receptor kappa 1
[9] = target: Kappa-type opioid receptor (Rattus norvegicus) (UniProt P34975); assay: Inhibition against [3H]-CI 977 rat Opioid receptor kappa 1 at 10 umol/L
Sequence of Kappa-type opioid receptor (Rattus norvegicus) (P34975 whole entry, looked up): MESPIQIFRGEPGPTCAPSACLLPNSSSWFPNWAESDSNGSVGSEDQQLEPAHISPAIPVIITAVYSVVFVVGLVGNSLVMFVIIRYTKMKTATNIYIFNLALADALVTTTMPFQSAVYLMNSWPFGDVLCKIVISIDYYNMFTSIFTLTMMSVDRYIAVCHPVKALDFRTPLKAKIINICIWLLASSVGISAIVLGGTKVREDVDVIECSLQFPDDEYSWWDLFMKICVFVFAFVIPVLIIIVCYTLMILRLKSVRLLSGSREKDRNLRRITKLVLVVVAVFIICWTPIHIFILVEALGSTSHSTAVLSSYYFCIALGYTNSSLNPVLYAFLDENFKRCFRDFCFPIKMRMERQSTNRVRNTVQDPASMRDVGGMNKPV

[10] = target: T1, Kappa-type opioid receptor; assay: as §1; remark: listed apart in the source
[11] = Acid dissociation constant was measured in experiment 4; format: ADME; settings: read-out: pKa4
[12] = Acid dissociation constant was measured in experiment 3; format: ADME; settings: read-out: pKa3
[13] = target: T1, Kappa-type opioid receptor; assay: Inhibition against [3H]diprenorphine human Opioid receptor kappa 1 at 10 uM/L
[14] = target: Kappa-type opioid receptor (Mus musculus) (UniProt P33534); assay: Antinociceptive activity evaluated against Opioid receptor kappa 1 in mice by writhing test (administered intravenously)
Sequence of Kappa-type opioid receptor (Mus musculus) (P33534 whole entry): as the sequence (P34975 whole entry, looked up) above, with E11D, A17S, P51S, V308A counted along it
Summary of the method: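 Male NMRI mice (31-37 g); writhing induced by ip 0.35 mL of 0.02% phenylquinone; writhes counted 5–20 min after phenylquinone; food and water withdrawn during test; compound given iv; ED50 derived.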

[15] = target: Kappa-type opioid receptor (Mus musculus) (UniProt P33534); assay: Antinociceptive activity evaluated against Opioid receptor kappa 1 in mice by tail-flick assay (administered intravenously)
Summary of the method: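 Male NMRI mice (23-26 g), group-housed, ~22 °C, 12-h light-dark cycle; food and water withdrawn during testing; compound given iv; tail-flick response; ED50 derived.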

Sequence of Mu-type opioid receptor (Rattus norvegicus) (P33535 whole entry): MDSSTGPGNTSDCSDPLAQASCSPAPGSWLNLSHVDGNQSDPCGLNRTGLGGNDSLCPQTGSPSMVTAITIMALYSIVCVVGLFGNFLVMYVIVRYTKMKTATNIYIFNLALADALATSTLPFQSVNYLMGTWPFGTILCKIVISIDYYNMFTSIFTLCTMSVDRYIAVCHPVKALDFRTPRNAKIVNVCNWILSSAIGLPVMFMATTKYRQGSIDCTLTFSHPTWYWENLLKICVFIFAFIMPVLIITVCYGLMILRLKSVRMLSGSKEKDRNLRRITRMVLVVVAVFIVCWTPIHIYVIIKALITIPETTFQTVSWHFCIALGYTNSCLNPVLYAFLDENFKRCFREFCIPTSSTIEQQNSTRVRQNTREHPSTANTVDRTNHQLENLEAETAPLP

Row | Structure (SMILES) | inhibition [1] | inhibition [2] | inhibition [7] | also measured
1 | COC(=O)C12CN(C)CC(C(=O)OC)(C1=O)C(c1ccc([N+](=O)[O-])cc1)N(C)C2c1ccc([N+](=O)[O-])cc1 (stereo in doubt) | 4.6% | -3.1% |  | 
2 | COC(=O)C12CN(C)CC(C(=O)OC)(C1=O)C(c1cccc(Cl)c1)N(C)C2c1cccc(Cl)c1 (stereo unspecified) | 8.8% |  |  | pKa [3]: 9.51; pKa [4]: 10.6; inhibition [5]: 42.3%; inhibition [6]: -0.8%
3 | COC(=O)C12CN(C)CC(C(=O)OC)(C1=O)C(c1ccccc1F)N(C)C2c1ccccc1F (stereo unspecified) | -9.2% | 1.5% | 47.7% | 
4 | COC(=O)C12CN(C)CC(C(=O)OC)(C1=O)C(c1cccc(C)c1)N(C)C2c1cccc(C)c1 (stereo unspecified) | -5.9% |  |  | inhibition [6]: 3.4%
5 | COC(=O)C12CN(C)CC(C(=O)OC)(C1=O)C(c1ccccc1[N+](=O)[O-])N(C)C2c1ccccc1[N+](=O)[O-] (stereo unspecified) | 2.9% | -1.1% | 3.4% | 
6 | CCOC(=O)C12CN(C)CC(C(=O)OCC)(C1=O)C(c1ccc(Cl)cc1)N(C)C2c1ccc(Cl)cc1 (stereo unspecified) | -5% | 1.8% |  | Ki [8]: 1980 nM
7 | COC(=O)C12CN(C)CC(C(=O)OC)(C1=O)C(c1cccc3ccccc13)N(C)C2c1cccc2ccccc12 (stereo unspecified) |  | 1.8% | 7.8% | 
8 | COC(=O)C12CN(C)CC(C(=O)OC)(C1=O)C(c1ccccc1Cl)N(C)C2c1ccccc1Cl (stereo unspecified) | 2.7% | 1.9% | 65.4% | 
9 | COC(=O)C12CN(C)CC(C(=O)OC)(C1=O)C(c1cccc(OC)c1)N(C)C2c1cccc(OC)c1 (stereo unspecified) |  | -1.6% | 52.2% | 
10 | COC(=O)C12C[N+](C)(C)CC(C(=O)OC)(C1=O)C(c1ccccn1)N(C)C2c1ccccn1 (stereo unspecified) | 29.2% | 3.3% |  | inhibition [9]: 96.4%
11 | COC(=O)C12CN(C)CC(C(=O)OC)(C1=O)C(c1cccnc1)N(C)C2c1cccnc1 (stereo unspecified) | 30.7% | 1.1% | 54.8% | 
12 | COC(=O)C12CN(C)CC(C(=O)OC)(C1=O)C(c1ccc(C#N)cc1)N(C)C2c1ccc(C#N)cc1 (stereo unspecified) | 5.6% | 3.2% | 17.2% | 
13 | COC(=O)C12CN(C)CC(C(=O)OC)(C1=O)C(c1cccc(F)c1)N(C)C2c1cccc(F)c1 (stereo unspecified) | 5% | 3.2% |  | pKa [3]: 10.7; pKa [4]: 13.1; Ki [8]: 26 nM
14 | COC(=O)C12CN(C)CC(C(=O)OC)(C1=O)C(c1ccc(F)cc1)N(C)C2c1ccc(F)cc1 (stereo unspecified) | 10.1% | 0.4% |  | Ki [10]: 140 nM
15 | COC(=O)C12CN(C)CC(C(=O)OC)(C1=O)C(c1ccc([N+](=O)[O-])cc1)N(C)C2c1ccc([N+](=O)[O-])cc1 (trans isomer) | 4.8% | -4% |  | inhibition [9]: 27.8%
16 | CCOC(=O)C12CN(C)CC(C(=O)OCC)(C1=O)C(c1cccc([N+](=O)[O-])c1)N(C)C2c1cccc([N+](=O)[O-])c1 (stereo unspecified) | 2.3% | 6.1% |  | inhibition [9]: 5.9%
17 | COC(=O)C12CN(C)CC(C(=O)OC)(C1=O)C(c1cccc(O)c1)N(C)C2c1cccc(O)c1 (stereo unspecified) | 35.6% |  |  | pKa [3]: 7.97; pKa [4]: 10.3; pKa [11]: 9.21; pKa [12]: 9.12; inhibition [6]: 27%
18 | COC(=O)C12CN(C)CC(C(=O)OC)(C1=O)C(c1ccc(Cl)cc1)N(C)C2c1ccc(Cl)cc1 (stereo unspecified) | 2.2% | -2.1% | 63% | 
19 | COC(=O)C12CN(C)CC(C(=O)OC)(C1=O)C(c1ccc3ccccc3n1)N(C)C2c1ccc2ccccc2n1 (stereo unspecified) | 36.6% | 11.8% |  | Ki [8]: 190 nM
20 | COC(=O)C12CN(C)CC(C(=O)OC)(C1=O)C(c1ccncc1)N(C)C2c1ccncc1 (stereo unspecified) | 3.1% | -9% | 12.5% | 
21 | COC(=O)C12CN(C)CC(C(=O)OC)(C1=O)C(c1ccc(Cl)c(Cl)c1)N(C)C2c1ccc(Cl)c(Cl)c1 (stereo unspecified) | 6.1% | -5.3% | 38.9% | 
22 | COC(=O)C12CN(C)CC(C(=O)OC)(C1=O)C(c1ccc(O)cc1)N(C)C2c1ccc(O)cc1 (stereo unspecified) | 14.2% | 7.3% | 8.4% | 
23 | COC(=O)C12CN(C)CC(C(=O)OC)(C1=O)C(c1ccc3ccccc3c1)N(C)C2c1ccc2ccccc2c1 (stereo unspecified) |  | -2.1% | 18.6% | 
24 | CCOC(=O)C12CN(C)CC(C(=O)OCC)(C1=O)C(c1cccc(O)c1)N(C)C2c1cccc(O)c1 (stereo unspecified) | 10.5% | 6.9% | 92.7% | 
25 | COC(=O)C12CN(C)CC(C(=O)OC)(C1=O)C(c1ccc(OC)cc1)N(C)C2c1ccc(OC)cc1 (stereo unspecified) | 26.5% | 3% |  | pKa [3]: 5.51; pKa [4]: 9.05; Ki [10]: 18 nM
26 | COC(=O)C12CN(C)CC(C(=O)OC)(C1=O)C(c1cccc(C#N)c1)N(C)C2c1cccc(C#N)c1 (stereo unspecified) | 9.3% | 5% | 35.5% | 
27 | COC(=O)C12CN(C)CC(C(=O)OC)(C1=O)C(c1ccnc3ccccc13)N(C)C2c1ccnc2ccccc12 (stereo unspecified) | -7.1% | 1.2% | 25.8% | 
28 | COC(=O)C12CN(C)CC(C(=O)OC)(C1=O)C(c1ccccn1)N(C)C2c1ccccn1 (stereo unspecified) | 32.4% and 20% and 37.6% | -5.9% and -6.6% | 65% and 62.6% | inhibition [13]: 61.7%; ED50 [14]: 1.05 mg/kg; pKa [11]: 2.03; ED50 [15]: 6.7 mg/kg; pKa [12]: 3.47; inhibition [6]: 5%
29 | COC(=O)C12CN(C)CC(C(=O)OC)(C1=O)C(c1cccc([N+](=O)[O-])c1)N(C)C2c1cccc([N+](=O)[O-])c1 (stereo unspecified) |  | -7.9% | 10% | inhibition [6]: 14%
30 | CN1CC2(C(=O)O)C(=O)C(C(=O)O)(C1)C(c1ccccc1)N(C)C2c1ccccc1 (stereo unspecified) | 14.5% | -1.6% |  | Ki [10]: 210 nM; inhibition [6]: -0.3%
